Measured values as given in ChEMBL document CHEMBL5724801, “EUbOPEN Chemogenomics Library - Multiplex” (2024).
Several values for one entry are separate records, joined by “and”; a condition that tells them apart may be missing. Equal values may be shown once.

System: U2OS
Experiment: Multiplex assay against U2OS
Type: toxicity, cell-based
Conditions: human
Method in brief: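 Tubulin, mitochondrial-mass and membrane-permeability phenotypes are per cents of healthy-nucleus cells. Cells were gated by CellPathfinder machine learning into Hoechst high-intensity objects or normal cells, normal cells into healthy, pyknosed or fragmented nuclei, and pyknosed cells into mitotic or apoptotic. Before that, live cells stained at seeding with Hoechst33342, BioTracker Green Microtubule Cytoskeleton Dye, MitoTracker Red and Annexin V Alexa Fluor 680 were imaged on a CQ1 microscope at 37°C and 5% CO2 after compound addition.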

[1] = 12 h, 1 µM, compound concentration 1 uM
[2] = 12 h, 10 µM, compound concentration 10 uM
[3] = 24 h, 1 µM, compound concentration 1 uM
[4] = 24 h, 10 µM, compound concentration 10 uM
[5] = 48 h, 1 µM, compound concentration 1 uM
[6] = 48 h, 10 µM, compound concentration 10 uM

For `FC(F)(F)c1ccccc1-c1cc(C(F)(F)F)c2[nH]c(C3=NOC4(CCCCC4)C3)nc2c1`, the “Population Apoptotic (%)” value [1] was 48.57% and 27.27%, the “Population Fragmented Nuclei (%)” value [1] was 2.24% and 1.95% and the “Population Healthy Nuclei (%)” value [1] was 87.96% and 83.77%. For the same compound, the “Population Hoechst High Intensity Objects (%)” value [1] was 0%, the “Population Membrane Permeable-Phenotype (%)” value [1] was 1.91% and 5.43% and the “Population Mitochondria Different-Phenotype (%)” value [1] was 0.32% and 6.98%. The “Population Mitotic Cells (%)” value [1] was 51.43% and 72.73%, the “Population Normal (%)” value [1] was 100% and the “Population Pyknosed Nuclei (%)” value [1] was 9.8% and 14.29%. The “Population Tubulin-Different-Phenotype (%)” value [1] was 0.96% and 0%, the “Total Cell Count” value [1] was 357 and 154 and the “Population Apoptotic (%)” value [2] was 51.92% and 25%. For the same compound, the “Population Fragmented Nuclei (%)” value [2] was 1.81% and 6.56%, the “Population Healthy Nuclei (%)” value [2] was 82.53% and 69.4% and the “Population Hoechst High Intensity Objects (%)” value [2] was 0%. For the same compound, the “Population Membrane Permeable-Phenotype (%)” value [2] was 18.61% and 23.62%, the “Population Mitotic Cells (%)” value [2] was 48.08% and 75% and the “Population Normal (%)” value [2] was 100%. The “Population Pyknosed Nuclei (%)” value [2] was 15.66% and 24.04%, the “Population Tubulin-Different-Phenotype (%)” value [2] was 21.17% and 11.81% and the “Total Cell Count” value [2] was 332 and 183. For the same compound, the “Population Apoptotic (%)” value [3] was 53.33% and 54.17%, the “Population Fragmented Nuclei (%)” value [3] was 0.65% and 0% and the “Population Healthy Nuclei (%)” value [3] was 89.61% and 86.59%. For the same compound, the “Population Hoechst High Intensity Objects (%)” value [3] was 0%, the “Population Membrane Permeable-Phenotype (%)” value [3] was 1.69% and 5.16% and the “Population Mitochondria Different-Phenotype (%)” value [3] was 0.24% and 8.39%. The “Population Mitotic Cells (%)” value [3] was 46.67% and 45.83%, the “Population Normal (%)” value [3] was 100% and the “Population Pyknosed Nuclei (%)” value [3] was 9.74% and 13.41%. For the same compound, the “Population Tubulin-Different-Phenotype (%)” value [3] was 1.93% and 0.65%, the “Total Cell Count” value [3] was 462 and 179 and the “Population Apoptotic (%)” value [4] was 41.86% and 43.75%. The “Population Fragmented Nuclei (%)” value [4] was 2.02% and 5.56%, the “Population Healthy Nuclei (%)” value [4] was 76.26% and 70.2% and the “Population Hoechst High Intensity Objects (%)” value [4] was 0%. The “Population Mitotic Cells (%)” value [4] was 58.14% and 56.25%, the “Population Normal (%)” value [4] was 100% and the “Population Pyknosed Nuclei (%)” value [4] was 21.72% and 24.24%. For the same compound, the “Population Tubulin-Different-Phenotype (%)” value [4] was 24.17% and 12.95%, the “Total Cell Count” value [4] was 396 and 198 and the “Population Apoptotic (%)” value [5] was 45.78% and 50%. The “Population Fragmented Nuclei (%)” value [5] was 2.67% and 2.11%, the “Population Healthy Nuclei (%)” value [5] was 87.27% and 85.96% and the “Population Hoechst High Intensity Objects (%)” value [5] was 0.12% and 0%. For the same compound, the “Population Membrane Permeable-Phenotype (%)” value [5] was 0.69% and 1.63%, the “Population Mitochondria Different-Phenotype (%)” value [5] was 0.28% and 8.16% and the “Population Mitotic Cells (%)” value [5] was 54.22% and 50%. The “Population Normal (%)” value [5] was 99.88% and 100%, the “Population Pyknosed Nuclei (%)” value [5] was 10.06% and 11.93% and the “Population Tubulin-Different-Phenotype (%)” value [5] was 1.53% and 0.82%. For the same compound, the “Total Cell Count” value [5] was 826 and 285, the “Population Apoptotic (%)” value [6] was 40.68% and 58.46% and the “Population Fragmented Nuclei (%)” value [6] was 3.58% and 4.76%. For the same compound, the “Population Healthy Nuclei (%)” value [6] was 78.04% and 69.44%, the “Population Hoechst High Intensity Objects (%)” value [6] was 0% and the “Population Mitotic Cells (%)” value [6] was 59.32% and 41.54%. For the same compound, the “Population Normal (%)” value [6] was 100%, the “Population Pyknosed Nuclei (%)” value [6] was 18.38% and 25.79% and the “Population Tubulin-Different-Phenotype (%)” value [6] was 19.56% and 20.57%. For the same compound, the “Total Cell Count” value [6] was 642 and 252.

For `CN(C)CCOc1ccc(/C(=C(/CCCO)c2ccccc2)c2ccc(O)cc2)cc1`, the “Population Apoptotic (%)” value [1] was 43.75% and 21.88%, the “Population Fragmented Nuclei (%)” value [1] was 1.53% and 1.8% and the “Population Healthy Nuclei (%)” value [1] was 90.31% and 79.04%. For the same compound, the “Population Hoechst High Intensity Objects (%)” value [1] was 0%, the “Population Membrane Permeable-Phenotype (%)” value [1] was 2.26% and 4.55% and the “Population Mitotic Cells (%)” value [1] was 56.25% and 78.12%. For the same compound, the “Population Normal (%)” value [1] was 100%, the “Population Pyknosed Nuclei (%)” value [1] was 8.16% and 19.16% and the “Population Tubulin-Different-Phenotype (%)” value [1] was 2.54% and 2.27%. The “Total Cell Count” value [1] was 392 and 167, the “Population Apoptotic (%)” value [2] was 30.43% and 23.08% and the “Population Fragmented Nuclei (%)” value [2] was 2.02% and 2.16%. For the same compound, the “Population Healthy Nuclei (%)” value [2] was 71.39% and 69.78%, the “Population Hoechst High Intensity Objects (%)” value [2] was 0% and the “Population Membrane Permeable-Phenotype (%)” value [2] was 13.77% and 36.08%. For the same compound, the “Population Mitotic Cells (%)” value [2] was 69.57% and 76.92%, the “Population Normal (%)” value [2] was 100% and the “Population Pyknosed Nuclei (%)” value [2] was 26.59% and 28.06%. For the same compound, the “Population Tubulin-Different-Phenotype (%)” value [2] was 60.73% and 38.14%, the “Total Cell Count” value [2] was 346 and 139 and the “Population Apoptotic (%)” value [3] was 35.85% and 30.56%. For the same compound, the “Population Fragmented Nuclei (%)” value [3] was 0.75% and 3.24%, the “Population Healthy Nuclei (%)” value [3] was 89.35% and 80.09% and the “Population Hoechst High Intensity Objects (%)” value [3] was 0%. For the same compound, the “Population Membrane Permeable-Phenotype (%)” value [3] was 0.63% and 4.05%, the “Population Mitotic Cells (%)” value [3] was 64.15% and 69.44% and the “Population Normal (%)” value [3] was 100%. The “Population Pyknosed Nuclei (%)” value [3] was 9.91% and 16.67%, the “Population Tubulin-Different-Phenotype (%)” value [3] was 1.67% and 1.16% and the “Total Cell Count” value [3] was 535 and 216. For the same compound, the “Population Apoptotic (%)” value [4] was 44.63% and 34.25%, the “Population Fragmented Nuclei (%)” value [4] was 2.92% and 1.89% and the “Population Healthy Nuclei (%)” value [4] was 67.64% and 52.2%. For the same compound, the “Population Hoechst High Intensity Objects (%)” value [4] was 0%, the “Population Membrane Permeable-Phenotype (%)” value [4] was 12.23% and 26.51% and the “Population Mitotic Cells (%)” value [4] was 55.37% and 65.75%. The “Population Normal (%)” value [4] was 100%, the “Population Pyknosed Nuclei (%)” value [4] was 29.44% and 45.91% and the “Population Tubulin-Different-Phenotype (%)” value [4] was 51.08% and 46.99%. For the same compound, the “Total Cell Count” value [4] was 411 and 159, the “Population Apoptotic (%)” value [5] was 42.71% and 56.25% and the “Population Fragmented Nuclei (%)” value [5] was 2% and 2.61%. For the same compound, the “Population Healthy Nuclei (%)” value [5] was 87.88% and 81.7%, the “Population Hoechst High Intensity Objects (%)” value [5] was 0.11% and 0% and the “Population Membrane Permeable-Phenotype (%)” value [5] was 1.2% and 2%. The “Population Mitotic Cells (%)” value [5] was 57.29% and 43.75%, the “Population Normal (%)” value [5] was 99.89% and 100% and the “Population Pyknosed Nuclei (%)” value [5] was 10.12% and 15.69%. The “Population Tubulin-Different-Phenotype (%)” value [5] was 2.28% and 1.6%, the “Population Apoptotic (%)” value [6] was 54.89% and 66.67% and the “Population Fragmented Nuclei (%)” value [6] was 4.64% and 2.86%. For the same compound, the “Population Healthy Nuclei (%)” value [6] was 74.08% and 49.14%, the “Population Hoechst High Intensity Objects (%)” value [6] was 0% and the “Population Mitotic Cells (%)” value [6] was 45.11% and 33.33%. The “Population Normal (%)” value [6] was 100%, the “Population Pyknosed Nuclei (%)” value [6] was 21.28% and 48% and the “Population Tubulin-Different-Phenotype (%)” value [6] was 26.13% and 55.81%.
